The values below come from ChEMBL document CHEMBL1933052, “Synthesis and anti-protozoal activity of novel dihydropyrrolo[3,4-d][1,2,3]triazoles” (Eur J Med Chem, 2012).

The test system of experiment [1] is Trypanosoma brucei rhodesiense. As to the kind of experiment: Trypanocidal activity against Trypanosoma brucei rhodesiense STIB 900 bloodstream forms after 72 hrs by resazurin assay. The class given is functional, organism-based. Particulars: STIB 900, 72 h. The procedure, abridged:
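Bloodstream forms, 10^4/well, in MEM with 25 mM HEPES, extra glucose, non-essential amino acids, 0.2 mM 2-mercaptoethanol, 1 mM pyruvate, 15% heat-inactivated horse serum; seven 3-fold dilutions 90 to 0.123 µg/mL; 37 °C, 5% CO2, 72 h; resazurin 2–4 h more; fluorescence ex 536/em 588 nm; melarsoprol standard.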

In another experiment the test system is Trypanosoma cruzi. As to the kind of experiment: Trypanocidal activity against trypomastigote Trypanosoma cruzi Tulahuen C2C4 infected in L6 cells after 96 hrs by beta-galactosidase reporter gene assay. The class given is functional, organism-based. Particulars: Tulahuen C2C4, L6, 96 h.
A further experiment has as its system Leishmania donovani. Put plainly: Leishmanicidal activity against Leishmania donovani MHOM/ET/67/L82 amastigote forms after 72 hrs by resazurin assay. It counts as functional, organism-based. Particulars: MHOM/ET/67/L82, 72 h.
The next experiment has as its system Plasmodium falciparum. Put plainly: Antimalarial activity against chloquine- and pyrimethamine-resistant Plasmodium falciparum K1 erythrocytic stage assessed as inhibition of [3H]hypoxanthine incorporation after 48 hrs by liquid scintillation counting. The class given is functional, organism-based. The procedure, abridged:
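Erythrocytic-stage cultures in hypoxanthine-free RPMI 1640 with 5% Albumax, exposed to serial drug dilutions at 37 °C under reduced oxygen for 48 h. 0.5 μCi [3H]-hypoxanthine per well was then added for a further 24 h. Cells were harvested onto glass-fibre filters and counted as CPM, expressed as % of untreated controls. IC50 was read from dose–response curves. Chloroquine was the reference.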

A further experiment concerns L6. Put plainly: Cytotoxicity against rat L6 cells after 72 hrs by resazurin assay. The class given is cell-based. Particulars: L6, 72 h. The procedure, abridged: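 L6 rat skeletal myoblasts, 4×10^4 cells/well in RPMI 1640 with 10% FBS and L-glutamine; seven 3-fold serial dilutions, 90 to 0.123 µg/mL; 72 h; microscopic check of controls and sterility; resazurin added, 2 h further; fluorescence read at ex 536/em 588 nm.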

In brackets after ≈: the same amount, converted by molar mass.

As to `O=C1[C@H]2N=NN(Cc3nc(-c4ccccc4)no3)[C@H]2C(=O)N1c1ccccc1`, the IC50 in experiment [1] is 7 µg/mL (≈ 18.7 µM); in the experiment with Trypanosoma cruzi, 46.1 µg/mL (≈ 123 µM); in the experiment with Leishmania donovani, 1.6 µg/mL (≈ 4.27 µM); with Plasmodium falciparum it was 22.6 µg/mL (≈ 60.4 µM); in the experiment on L6, 47.3 µg/mL (≈ 126 µM).
On the same counts, the results for `O=C1[C@H]2N=NN(Cc3nc(-c4ccc(Cl)cc4)no3)[C@H]2C(=O)N1c1ccccc1` are 17.2 µg/mL (≈ 42.1 µM), 49 µg/mL (≈ 120 µM), 3.2 µg/mL (≈ 7.83 µM), 24.9 µg/mL (≈ 60.9 µM) and 49.5 µg/mL (≈ 121 µM).
On the same counts, the results for `O=C1[C@H]2N=NN(Cc3nc(-c4ccc(Br)cc4)no3)[C@H]2C(=O)N1c1ccccc1` are 18.2 µg/mL (≈ 40.2 µM), 54.9 µg/mL (≈ 121 µM), 3.5 µg/mL (≈ 7.72 µM), 26.9 µg/mL (≈ 59.3 µM) and 58.6 µg/mL (≈ 129 µM).
For `O=C1[C@H]2N=NN(Cc3nc(-c4ccc(F)cc4)no3)[C@H]2C(=O)N1c1ccccc1` the same measures were 12.3 µg/mL (≈ 31.3 µM), 62.4 µg/mL (≈ 159 µM), 4.1 µg/mL (≈ 10.4 µM), 23.6 µg/mL (≈ 60.2 µM) and > 100 µg/mL.
As for `Cc1ccc(-c2noc(CN3N=N[C@@H]4C(=O)N(c5ccccc5)C(=O)[C@@H]43)n2)cc1`, the IC50 was 8.4 µg/mL (≈ 21.6 µM) in experiment [1]; 38.9 µg/mL (≈ 100 µM) in the experiment on Trypanosoma cruzi; 2.2 µg/mL (≈ 5.66 µM) in the experiment with Leishmania donovani; 13.2 µg/mL (≈ 34 µM) in the experiment on Plasmodium falciparum; 15.2 µg/mL (≈ 39.1 µM) in the experiment on L6.
With `O=C1[C@H]2N=NN(Cc3nc(-c4ccc(I)cc4)no3)[C@H]2C(=O)N1c1ccccc1`, the IC50 in experiment [1] was 18.8 µg/mL (≈ 37.6 µM); in the experiment with Trypanosoma cruzi, 47.2 µg/mL (≈ 94.4 µM); in the experiment on Leishmania donovani, 3.6 µg/mL (≈ 7.2 µM); with Plasmodium falciparum it was 20.4 µg/mL (≈ 40.8 µM); with L6 it was 48.6 µg/mL (≈ 97.2 µM).
On the same counts, the results for `O=C1[C@H]2N=NN(Cc3nc(-c4ccc([N+](=O)[O-])cc4)no3)[C@H]2C(=O)N1c1ccccc1` are 8 µg/mL (≈ 19.1 µM), 41.1 µg/mL (≈ 98 µM), 2 µg/mL (≈ 4.77 µM), 14.7 µg/mL (≈ 35.1 µM) and > 100 µg/mL.
On the same counts, the results for `COc1ccc(-c2noc(CN3N=N[C@@H]4C(=O)N(c5ccccc5)C(=O)[C@@H]43)n2)cc1` are 16.9 µg/mL (≈ 41.8 µM), 54 µg/mL (≈ 134 µM), 3.4 µg/mL (≈ 8.41 µM), 17 µg/mL (≈ 42 µM) and > 100 µg/mL.
On the same counts, the results for `CSc1ccc(-c2noc(CN3N=N[C@@H]4C(=O)N(c5ccccc5)C(=O)[C@@H]43)n2)cc1` are 16.3 µg/mL (≈ 38.8 µM), 48.5 µg/mL (≈ 115 µM), 3.5 µg/mL (≈ 8.32 µM), 20.6 µg/mL (≈ 49 µM) and > 100 µg/mL.
Regarding `O=C1[C@H]2N=NN(Cc3nc(-c4ccc(C(F)(F)F)cc4)no3)[C@H]2C(=O)N1c1ccccc1`, the IC50 in experiment [1] was determined as 13.9 µg/mL (≈ 31.4 µM); with Trypanosoma cruzi, 51.4 µg/mL (≈ 116 µM); with Leishmania donovani it was 3.7 µg/mL (≈ 8.36 µM); with Plasmodium falciparum, 15 µg/mL (≈ 33.9 µM); in the experiment on L6, 44.4 µg/mL (≈ 100 µM).
For `CN(C)c1ccc(-c2noc(CN3N=N[C@@H]4C(=O)N(c5ccccc5)C(=O)[C@@H]43)n2)cc1` the same measures were 13.1 µg/mL (≈ 31.4 µM), 36.6 µg/mL (≈ 87.7 µM), 4.5 µg/mL (≈ 10.8 µM), 21 µg/mL (≈ 50.3 µM) and > 100 µg/mL.
Regarding `O=C(Cn1ccnc1[N+](=O)[O-])NCc1ccccc1` [BENZNIDAZOLE], the IC50 in the experiment with Trypanosoma cruzi worked out at 0.464 µg/mL (≈ 1.78 µM).
In the experiment on Leishmania donovani, `CCCCCCCCCCCCCCCCOP(=O)([O-])OCC[N+](C)(C)C` [MILTEFOSINE] returned a 50% inhibitory concentration (IC50) of 0.171 µg/mL (≈ 0.42 µM).
Take `COc1cc([C@@H]2c3cc4c(cc3[C@H](O)[C@H]3COC(=O)[C@H]23)OCO4)cc(OC)c1OC` [PODOFILOX]: in the experiment with L6, the IC50 is 0.007 µg/mL (≈ 0.0169 µM).
